Results as given in ChEMBL document CHEMBL1129067, “Dioxabicyclooctanyl naphthalenenitriles as nonredox 5-lipoxygenase inhibitors: structure-activity relationship study directed toward the improvement of metabolic stability” (J Med Chem, 1996).

Experiments:
Homo sapiens [1] = organism: Homo sapiens; assay: Compound was tested for the inhibition of LTB4 production in human whole blood (HWB); format: functional; settings: Homo sapiens, Blood
How it was run: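 LTB4 generation measured in human whole blood. IC50 values are the mean of at least two independent titrations, though some values come from a single titration. Where more than two IC50 values were determined, the 95% confidence limits were within 90% of the mean.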

[2] = target: T1, Polyunsaturated fatty acid 5-lipoxygenase (Homo sapiens, UniProt P09917); assay: Potency to inhibit oxidation of arachidonic acid by recombinant human 5-lipoxygenase
T1 sequence (P09917 whole entry): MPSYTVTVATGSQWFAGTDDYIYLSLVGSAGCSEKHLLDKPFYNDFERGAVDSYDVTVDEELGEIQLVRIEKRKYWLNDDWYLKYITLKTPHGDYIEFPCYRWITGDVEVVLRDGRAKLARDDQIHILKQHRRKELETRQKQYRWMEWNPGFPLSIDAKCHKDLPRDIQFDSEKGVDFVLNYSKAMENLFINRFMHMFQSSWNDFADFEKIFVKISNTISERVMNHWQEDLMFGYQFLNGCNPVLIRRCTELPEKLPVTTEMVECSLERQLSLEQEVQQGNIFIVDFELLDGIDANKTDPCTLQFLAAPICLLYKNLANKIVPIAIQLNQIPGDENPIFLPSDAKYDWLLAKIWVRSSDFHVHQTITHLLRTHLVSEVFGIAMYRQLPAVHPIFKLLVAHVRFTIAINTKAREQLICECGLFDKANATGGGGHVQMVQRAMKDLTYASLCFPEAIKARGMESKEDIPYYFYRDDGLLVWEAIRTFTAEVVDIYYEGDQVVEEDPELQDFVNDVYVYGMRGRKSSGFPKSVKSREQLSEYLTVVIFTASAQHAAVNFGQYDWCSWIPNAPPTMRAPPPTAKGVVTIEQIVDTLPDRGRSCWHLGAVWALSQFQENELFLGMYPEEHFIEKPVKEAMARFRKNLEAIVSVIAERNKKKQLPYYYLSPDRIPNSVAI

Homo sapiens [3] = organism: Homo sapiens; assay: Test inhibition of LTB4 production in human peripheral blood polymorphonuclear leukocytes (HPMN); format: functional; settings: Homo sapiens
How it was run: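 LTB4 generation measured in human peripheral blood polymorphonuclear leukocytes. IC50 values are the mean of at least two independent determinations, though some values come from a single titration.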

| SMILES | IC50 (Homo sapiens [1]) | IC50 [2] | IC50 (Homo sapiens [3]) |
| --- | --- | --- | --- |
| O=C(c1cc(-c2ccoc2)c2ccc(OCc3cccc(C4(O)CCOCC4)c3)cc2c1)c1nccs1 | 130 nM | 50 nM | 2 nM |
| O=C1OCc2c1cc1cc(OCc3cccc(C4(O)CC5C=CC(C4)O5)c3)ccc1c2-c1ccccc1 (stereo unspecified) | > 3000 nM | 400 nM | 27 nM |
| CC1(C)COC(c2cc(-c3ccoc3)c3ccc(OCc4cccc(C5(O)CCOCC5)c4)cc3c2)=N1 | 2900 nM | 190 nM | 17 nM |
| OC1(c2cccc(COc3ccc4c(-c5ccccc5)cc(-c5nn[nH]n5)cc4c3)c2)CCOCC1 | > 3000 nM | > 6000 nM | > 700 nM |
| OCc1cc(-c2ccccc2)c2ccc(OCc3cccc(C4(O)CCOCC4)c3)cc2c1 | – | 260 nM | 9 nM |
| CC1CC(O)(c2cccc(COc3ccc4c(-c5ccccc5)c5c(cc4c3)C(=O)OC5)c2)CC(C)O1 (stereo unspecified) | 900 nM | 180 nM | 3 nM |
| Cn1nnnc1-c1cc(-c2ccccc2)c2ccc(OCc3cccc(C4(O)CCOCC4)c3)cc2c1 | > 10000 nM | 3000 nM | > 67 nM |
| CC(=O)c1cc(-c2ccccc2)c2ccc(OCc3cccc(C4(O)CCOCC4)c3)cc2c1 | 90 nM | 130 nM | 2 nM |
| O=C1OCc2c1cc1cc(OCc3cccc(C4(O)CCOCC4)c3)ccc1c2-c1ccoc1 | 100 nM | 26 nM | 2 nM |
| OC1(c2cccc(COc3ccc4c(-c5ccoc5)cc(C5=NCCO5)cc4c3)c2)CCOCC1 | 50 nM | 70 nM | 3 nM |
| COC(=O)c1cc(Cc2ccccc2)c2ccc(OCc3cccc(C4(O)CCOCC4)c3)cc2c1 | – | > 6000 nM | > 70 nM |
| Cn1nnc(-c2cc(-c3ccccc3)c3ccc(OCc4cccc(C5(O)CCOCC5)c4)cc3c2)n1 | 310 nM | 120 nM | 4 nM |
| O=C1OCc2c1cc1cc(OCc3cccc(C4(O)CC5COC(C4)O5)c3)ccc1c2-c1ccccc1 (stereo unspecified) | 540 nM | 240 nM | 6 nM |
| O=C1OCc2c1cc1cc(OCc3cccc(C4(O)CCOCC4)c3)ccc1c2-c1ccccc1 | 140 nM | – | 2 nM |
| O=C1OCc2c1cc1cc(OCc3cccc(C4(O)CCOCC4)c3)ccc1c2-c1ccccc1F | 1800 nM | 360 nM | 18 nM |
| OC1(c2cccc(COc3ccc4c(-c5ccccc5)cc(Cn5ccnc5)cc4c3)c2)CCOCC1 | – | 640 nM | 40 nM |
| COC(C)c1cc(-c2ccccc2)c2ccc(OCc3cccc(C4(O)CCOCC4)c3)cc2c1 (stereo unspecified) | > 1000 nM | 1200 nM | 41 nM |

Now from value to compound:

| IC50 (Homo sapiens [1]) | IC50 [2] | IC50 (Homo sapiens [3]) | SMILES |
| --- | --- | --- | --- |
| 1000 nM | 320 nM | 8 nM | O=C1OCc2c1cc1cc(OCc3cccc(C4(O)CC5CCC(C4)O5)c3)ccc1c2-c1ccccc1 (stereo unspecified) |
| 75 nM | 50 nM | 2 nM | OC1(c2cccc(COc3ccc4c(-c5ccoc5)cc(C5=NCCS5)cc4c3)c2)CCOCC1 |
| – | > 6000 nM | > 62 nM | OC1(c2cccc(COc3ccc4c(-c5ccoc5)cc(-c5nc6ccccc6s5)cc4c3)c2)CCOCC1 |
| > 1000 nM | 760 nM | 10 nM | CCc1cc(-c2ccccc2)c2ccc(OCc3cccc(C4(O)CCOCC4)c3)cc2c1 |
| > 3000 nM | > 6000 nM | > 700 nM | O=C1OC(O)c2c1cc1cc(OCc3cccc(C4(O)CCOCC4)c3)ccc1c2-c1ccccc1 (stereo unspecified) |
| – | – | 190 nM | O=C(O)c1cc(-c2ccccc2)c2ccc(OCc3cccc(C4(O)CCOCC4)c3)cc2c1 |
| > 3000 nM | 390 nM | 35 nM | O=C1CC(O)(c2cccc(COc3ccc4c(-c5ccccc5)c5c(cc4c3)C(=O)OC5)c2)CCO1 (stereo unspecified) |
| 675 nM | 520 nM | 28 nM | CC(O)c1cc(-c2ccccc2)c2ccc(OCc3cccc(C4(O)CCOCC4)c3)cc2c1 (stereo unspecified) |
| 100 nM | 120 nM | 3 nM | N#Cc1cc(-c2ccccc2)c2ccc(OCc3cccc(C4(O)CCOCC4)c3)cc2c1 |
